TAAR1 ag: human TAAR1 agonists, primary screen, Fluo-8 calcium fluorescence, CHO RD-HGA16 cells; Trace amine-associated receptor 1 (Homo sapiens), Q96RJ0; vehicle wells 0%, saturating PEA agonist 100%; activation, % at 3 µM; 0.99% of 360,000 active;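 active means activation above the mean activation of all test compounds in the run plus 3 SD, cut at about 38% in these data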
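System: CHO-derived RD-HGA16 cells with stable Gα16 and human TAAR1 / Times: 17-24 h plating, Fluo-8 75 min 37 °C, 30 min RT / Technique: calcium-sensitive Fluo-8 signal, excitation 470-495, emission 515-575 nm / Measure: % activation relative to PEA EC100 response / Benchmarks: DMSO and PEA EC100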
TAAR1 antag: human TAAR1 antagonists, primary screen, Fluo-8 calcium fluorescence, CHO RD-HGA16 cells; antagonist; inhibition, % at 3 µM; 1.5% of 360,000 active;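 active means inhibition above a per-plate cutoff, the mean inhibition of test compounds on that plate plus 3 SD, cut at about 49% in these data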;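 further: 0% = DMSO plus EC80 beta-PEA response and 100% = DMSO alone without agonist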
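test system = CHO RD-HGA16 cells bearing hTAAR1 | replication = singlicate | controls = DMSO-only wells and EC80 β-PEA-stimulated wells | reagent = EC80 β-phenethylamine stimulus | read-out basis = percent inhibition of PEA-evoked calcium signal, max/basal emission ratio | schedule = seeding 17-24 h prior, 75-min 37 °C, 30-min RT dye loading | signal = kinetic Fluo-8 calcium fluorescence measurement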
DAGLB inh: DAGLB lipase inhibitors, primary screen, biochemical, fluorescence, HTS | 0.059% of 340,000 active | HEK293T DAGLB membrane lysate, EnzChek fluorogenic substrate | Diacylglycerol lipase-beta (Homo sapiens), Q8NCG7 | inhibition, % at 5.17 µM; in the data active means inhibition above about 34%;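 further: 0% = enzyme with vehicle and 100% = wells lacking enzyme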
GPR7 antagonist: GPR7 receptor antagonists, primary screen, cell-based, fluorescence, single concentration; inhibition, % at 4.4 µM; Neuropeptides B/W receptor type 1 (Homo sapiens), P48145; AID 1861, 2009; GPR7-expressing cells, fluorescence antagonist assay; 1.1% of 290,000 active; in the data active means inhibition above about 16%, passing the limit was not always enough;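 further: cells stimulated with the agonist NPW; 0% = agonist with vehicle and 100% = vehicle without agonist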
Target sequence (P48145 whole entry, looked up): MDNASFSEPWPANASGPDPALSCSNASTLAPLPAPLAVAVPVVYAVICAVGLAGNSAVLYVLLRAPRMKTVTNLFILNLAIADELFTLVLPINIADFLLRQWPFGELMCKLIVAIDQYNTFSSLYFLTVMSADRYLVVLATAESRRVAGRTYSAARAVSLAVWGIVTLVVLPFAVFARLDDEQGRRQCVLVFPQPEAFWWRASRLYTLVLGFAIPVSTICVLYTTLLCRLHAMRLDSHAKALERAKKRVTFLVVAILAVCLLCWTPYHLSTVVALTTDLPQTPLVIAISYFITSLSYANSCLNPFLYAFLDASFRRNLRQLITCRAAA
MPTP block: mitochondrial permeability transition pore inhibitors, primary screen, biochemical, isolated mouse mitochondria, absorbance | AID 602449, 2012 | inhibition, % at 10 µM | Ca2+ swelling absorbance, 30 min | 1.4% of 360,000 active;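 active means inhibition of 50% or more, scaled per plate between neutral and stimulator controls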;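 further: 0% = DMSO wells given calcium and 100% = 1 mM EGTA wells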
Rh123 counter: fluorescence retest of MPTP screen hits in isolated mitochondria, single concentration; 78% of 5,000 active; inhibition, % at 10 µM; membrane potential, Rhodamine 123 fluorescence; AID 624504, 2012; shares compounds with MPTP block; in the data active means inhibition above about 22%;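 further: 0% = DMSO vehicle and 100% = positive control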
MPTP swell DR: mitochondrial permeability transition pore inhibitors, dose response, biochemical, absorbance, uHTS hits; shares compounds with MPTP block; isolated mitochondria swelling; IC50, µM; 58% of 780 active; in the data active means IC50 below about 20 µM
MPTP counter DR: fluorescent counter-screen in isolated mitochondria, dose response, counter-screen for MPTP inhibitor project, biochemical, fluorescence, uHTS hits. IC50, µM. AID 651564, 2012. 49% of 780 active. shares compounds with MPTP block. isolated mitochondria counterscreen, fluorescence read-out; in the data active means IC50 below about 80 µM
* = called active by the depositor; i = inactive; . = no result shown. Shown are actives, neighbours in structure and some others; about 4% of the full set was active somewhere.

SMILES	TAAR1 ag	TAAR1 antag	DAGLB inh	GPR7 antagonist	MPTP block	Rh123 counter	others
O=C(Nc1ccc(S(=O)(=O)N2CCOCC2)cc1)c1cc(-c2cc(Cl)ccc2O)n[nH]1	20	56*	2	20*	75*	61*
Cc1ccc(NC(=O)C2C(c3ccccc3)C2(Cl)Cl)c(C)c1 (stereo unspecified)	-4	-20	-6	-16	53*	62*
CCOc1ccc(-c2cc(C(=O)Nc3ccc(F)cc3)[nH]n2)c(C)c1	1	-7	.	.	-1	.
CCCOc1cc(N(CC)CC)ccc1/C=C(/C#N)c1nc2ccc(C)cc2[nH]1	41*	77*	-90	20	78*	57*
Cc1ccc(C)c2c1[nH]c1ccc([N+](=O)[O-])cc12	3	12	-7	-9	81*	82*
Cc1ccc([C@H]2C[C@@H](O)[C@H](n3cc(-c4ccc(F)cc4)nn3)CN2Cc2cccs2)cc1	1	2	-1	.	-1	.
NS(=O)(=O)c1ccc(CCNC(=O)CCC(=O)c2cccs2)cc1	5	-11	1	.	-2	.
O=C(COc1ccccc1Cl)N1CCc2ccccc2C1	-2	20	-4	0	1	.
COC(=O)/C=C1/SC(=Nc2ccc(Cl)c(Cl)c2)NC1=O	2	-9	.	-8	58*	25*
O=C(CN1CCCC(O)C1)N1c2ccccc2Sc2ccc(C(F)(F)F)cc21 (stereo unspecified)	17	-18	-1	-3	0	.
COC(=O)C1=C(C)N(Cc2ccc(Cl)cc2)C(=S)NC1c1ccc(Br)cc1 (stereo unspecified)	0	6	.	.	.	.
Cc1ccc(-n2cc(CNCCc3ncc(C)[nH]3)c(-c3ccc(F)cc3)n2)cc1	10	-3	-5	3	91*	-15	MPTP swell DR=4.2*;MPTP counter DR=57*
O=[N+]([O-])c1ccc(O)c(/C=N/n2cnc3ccccc32)c1	21	12	7	-3	69*	79*
O=C(C(O)c1ccccc1)N1CCN(S(=O)(=O)c2ccc(C(F)(F)F)cc2)CC1 (stereo unspecified)	2	6	.	.	1	.
CN(C)CCNC(=O)c1cc2c(s1)-c1ccccc1OC2	2	-18	-1	12	60*	-6	MPTP swell DR=14*;MPTP counter DR=>80
CC1=C([N+](=O)[O-])C(c2ccccc2)C2=C(N1)c1ccccc1C2=O (stereo unspecified)	15	-2	23	15	88*	65*
c1cncc(C2Nc3ccccc3-c3nc4ccccc4n32)c1 (stereo unspecified)	10	22	0	-10	59*	88*
CCNC(=O)N1CCN(c2ccc(N3CCN(Cc4ccccc4)[C@@H](C)C3)c(C)c2)[C@@H](C)C1	3	-26	.	.	.	.
Fc1ccc(NC(=S)Nc2ccc(Br)cc2)cc1	16	-8	0	-8	73*	93*
CCC(c1nc2ccccc2[nH]1)n1c(-c2ccc3cc[nH]c3c2)nc2ccccc21 (stereo unspecified)	11	-11	.	.	.	.
CC(=O)N(CCC(c1ccccc1)c1ccco1)Cc1cccs1 (stereo unspecified)	1	16	-1	-7	1	.
COCc1[nH]nc2c1C(c1ccc(F)cc1)N(c1ccc(OC)cc1)C2=O (stereo unspecified)	2	-27	.	.	.	.

High-throughput results (PubChem)
